# Experimental data published in publication PMC8733272 (iScience, 2021).
# Changes are numbered by the printed parent chain. “Also recorded” adds a separate entry of the source.
# Key:
# [1] = target: T1, N-terminally tagged W403A-Parkin (Homo sapiens, UniProt O60260, W403A); assay: In vitro ubiquitin vinyl sulfone; assay type: biochemical; details: 3 μM pUb, 1 h
# T1 sequence (O60260 1-465 W403A): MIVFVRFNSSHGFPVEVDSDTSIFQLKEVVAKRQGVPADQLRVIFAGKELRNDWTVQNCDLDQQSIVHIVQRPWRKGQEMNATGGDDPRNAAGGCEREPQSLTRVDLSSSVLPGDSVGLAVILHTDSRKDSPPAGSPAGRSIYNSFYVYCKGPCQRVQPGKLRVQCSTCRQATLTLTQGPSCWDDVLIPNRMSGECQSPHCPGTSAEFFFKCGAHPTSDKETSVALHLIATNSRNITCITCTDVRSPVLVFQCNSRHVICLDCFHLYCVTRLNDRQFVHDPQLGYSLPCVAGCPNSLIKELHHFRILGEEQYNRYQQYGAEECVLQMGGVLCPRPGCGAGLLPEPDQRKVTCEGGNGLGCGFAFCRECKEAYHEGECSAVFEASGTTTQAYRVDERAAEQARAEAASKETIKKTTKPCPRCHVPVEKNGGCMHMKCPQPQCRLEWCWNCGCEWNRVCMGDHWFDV
# How it was run: (§1)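 Tagged Parkin (WT or W403A), 2 μM, incubated with 10 μM Ub-VS and 3 μM pUb. Test compound at 0, 0.09, 0.27, 0.8, 2.5, 7.4, 22.2, 66.7 and 200 μM. Buffer: 50 mM HEPES, 150 mM NaCl, 1 mM TCEP, pH 8.0. Final DMSO 2% (v/v).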
# [2] = tested on: SH-SY5Y cells expressing the MitoQC construct; assay: MitoQC mitophagy assay; assay type: cell-based; details: 1 h pre-incubation, Antimycin + Oligomycin
# How it was run: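 SH-SY5Y cells carrying MitoQC were seeded at 1.6×10^4 cells/well on attachment factor and recovered 72 h. Cells were pre-treated 1 h with test compound, then given 5 μM Antimycin + 10 μM Oligomycin or DMSO for 8 h unless stated otherwise. Fixed in 2% PFA on ice 30 min, DAPI-stained, and imaged at 64x (25 fields, 4 replicate wells). mCherry puncta (mitolysosomes) were counted.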
# [3] = target: T2, WT-Parkin (substrate His-Miro1 186-591) (Homo sapiens, UniProt O60260); assay: Miro1 ubiquitination assay by Western blot; assay type: biochemical; details: His-Miro1 (186-591) substrate
# T2 sequence (O60260 1-465): T1 sequence (O60260 1-465 W403A) with A403W
# How it was run: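 Run as the TR-FRET reaction with untagged WT-Parkin. Test compound was pre-incubated 30 min with E1, E2, Parkin and His-Miro1 186-591 (250 nM final); the 2X mix held 40 nM E1, 800 nM E2 and 100 nM Parkin. After 20 min the reaction was stopped in SDS sample buffer, then run on 4–12% bis-tris SDS-PAGE, PVDF transfer and IR-dye secondary imaging.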
# WT-Parkin = target: T3, WT-Parkin (Homo sapiens, UniProt O60260); assay: Parkin autoubiquitination by Western blot; assay type: biochemical; details: 5 min reaction at 37°C
# T3 sequence (O60260 1-465): T1 sequence (O60260 1-465 W403A) with A403W
# How it was run: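 Untagged WT-Parkin was pre-incubated 30 min at 37°C with E1, E2 and test compound; the 2X mix held 40 nM E1, 800 nM E2 and 100 nM Parkin. Then 2X substrate mix was added (760 nM fluorescein-Ub, 50 μM ubiquitin, 10 μM pUb, 2 mM ATP) in HEPES pH 7.4 buffer with 1% DMSO, in 40 μL. Stopped after 5 min with SDS sample buffer; polyubiquitin smears were read by Western blot.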
# [4] = target: T4, N-terminally tagged C431S-Parkin (Homo sapiens, UniProt O60260, C431S); assay: In vitro ubiquitin vinyl sulfone; assay type: biochemical; details: 200 μM compound, range of pUb concentrations
# T4 sequence (O60260 1-465 C431S): T1 sequence (O60260 1-465 W403A) with A403W, C431S
# [5] = target: T5, N-terminally tagged WT-Parkin (Homo sapiens, UniProt O60260); assay: In vitro ubiquitin vinyl sulfone; assay type: biochemical; details: 3 μM pUb, 2 h
# T5 sequence (O60260 1-465): T1 sequence (O60260 1-465 W403A) with A403W
# How it was run: as §1
# pParkin = target: T6, pParkin (Homo sapiens, UniProt O60260); assay: TR-FRET autoubiquitination assay with phospho-Parkin without pUb; assay type: biochemical; details: TR-FRET ratio, no pUb
# T6 sequence (O60260 1-465): T1 sequence (O60260 1-465 W403A) with A403W
# [6] = tested on: GFP-Parkin expressing HeLa cells; assay: Parkin translocation assay; assay type: cell-based
# How it was run: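 HeLa cells stably expressing GFP-Parkin (lentiviral, blasticidin-selected, FACS-sorted for matched GFP) were seeded at 1.6×10^4 cells/well and recovered 24 h. Nuclei were Hoechst-stained 30 min. Cells were pre-treated 1 h with test compound, then given 20 μM CCCP. Live imaging every 10 min for 3 h at 20x, 37°C, 5% CO2, with 9 fields in each of 4 replicate wells.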
# [7] = target: Human MDR1 efflux transporter (MDCK-MDR1 cells) (Homo sapiens, UniProt P08183); assay: MDCK-MDR1 bidirectional permeability / efflux; assay type: in vitro ADME; details: average of inward and outward permeability
# How it was run: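 MDCK-MDR1 cells were seeded at 0.28×10^6 cells/mL on the apical side of transwell inserts and grown 7 days, with two media changes. Monolayers were rinsed in HBSS/1% HEPES pH 7.4. 1 μM test compound was added to the donor side (A>B and B>A); receivers held buffer with 1% BSA. Plates were shaken 2 h at 37°C. Donor was sampled at 0 and 120 min, receiver at 2 h, and quenched with acetonitrile plus internal standard for LC-MS/MS. Post-assay TEER had to exceed 430 ohm∗cm2. Papp = (dQ/dt)(1/C0)(1/A); ER = Papp B>A / Papp A>B.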
# Chain of Human MDR1 efflux transporter (MDCK-MDR1 cells) (P08183 whole entry): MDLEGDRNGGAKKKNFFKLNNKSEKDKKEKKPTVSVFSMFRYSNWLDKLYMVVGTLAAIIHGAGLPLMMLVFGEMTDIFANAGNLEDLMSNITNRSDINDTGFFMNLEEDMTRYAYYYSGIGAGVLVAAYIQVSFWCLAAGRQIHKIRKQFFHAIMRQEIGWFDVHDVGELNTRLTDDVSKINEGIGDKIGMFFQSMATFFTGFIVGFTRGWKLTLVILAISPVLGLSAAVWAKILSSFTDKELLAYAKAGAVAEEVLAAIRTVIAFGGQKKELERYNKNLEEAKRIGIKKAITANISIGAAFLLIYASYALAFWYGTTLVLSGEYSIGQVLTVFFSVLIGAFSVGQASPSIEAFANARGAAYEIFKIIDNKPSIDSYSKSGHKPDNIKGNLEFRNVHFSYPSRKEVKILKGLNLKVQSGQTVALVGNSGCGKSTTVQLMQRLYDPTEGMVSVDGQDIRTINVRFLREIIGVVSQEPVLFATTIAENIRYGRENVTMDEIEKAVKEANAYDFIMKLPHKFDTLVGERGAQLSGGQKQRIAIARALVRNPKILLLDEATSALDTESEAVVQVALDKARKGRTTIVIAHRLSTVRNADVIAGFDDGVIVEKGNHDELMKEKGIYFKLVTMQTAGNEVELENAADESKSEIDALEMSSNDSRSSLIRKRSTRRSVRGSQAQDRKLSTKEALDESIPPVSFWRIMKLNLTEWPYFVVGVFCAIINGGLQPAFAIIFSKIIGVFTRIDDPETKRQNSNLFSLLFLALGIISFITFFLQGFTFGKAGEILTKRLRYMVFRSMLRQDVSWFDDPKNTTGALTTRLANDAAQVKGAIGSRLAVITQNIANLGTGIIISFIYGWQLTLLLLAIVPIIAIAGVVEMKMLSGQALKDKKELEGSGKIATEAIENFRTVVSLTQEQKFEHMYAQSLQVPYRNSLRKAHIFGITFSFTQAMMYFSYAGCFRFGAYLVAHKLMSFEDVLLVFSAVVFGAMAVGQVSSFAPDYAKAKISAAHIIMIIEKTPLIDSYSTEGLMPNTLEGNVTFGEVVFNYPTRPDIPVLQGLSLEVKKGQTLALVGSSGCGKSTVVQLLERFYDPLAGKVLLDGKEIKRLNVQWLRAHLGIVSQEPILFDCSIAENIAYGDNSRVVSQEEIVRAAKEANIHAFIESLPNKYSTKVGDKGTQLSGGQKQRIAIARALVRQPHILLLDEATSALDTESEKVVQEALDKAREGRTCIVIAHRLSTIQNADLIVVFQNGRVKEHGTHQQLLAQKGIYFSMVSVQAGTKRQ
compound,measurement,setting,value
"CO[C@H](C(=O)N1Cc2c(-c3ccc(C(=O)N4CCCc5ccccc54)cc3)cnn2C[C@H]1C(C)C)c1cnn(C)c1 (single isomer, unassigned) [BIO-2007817]",Ub-VS charging of W403A-Parkin,[1],further stimulated exposure of the active-site C431
same,"effect on mitophagy, MitoQC",[2],nor promote mitophagy in MitoQC SH-SY5Y cell lines
same,Miro1 ubiquitination by Western blot,[3],able to induce the appearance of monoubiquitinated forms of Miro1
same,Parkin autoubiquitination by Western blot,WT-Parkin,stimulated Parkin autoubiquitination as measured by Western blots in a concentration-dependent manner
same,Ub-VS charging of C431S-Parkin,[4],not responsive; also recorded: no activity
same,Ub-VS charging of WT-Parkin,"[5]; no E1, E2 or ATP",induced the appearance of slower-migrating Parkin species in a concentration-dependent manner
same,concentration above which maximal efficacy is approached in Ub-VS charging,[5]; WT-Parkin,above 20 μM
same,activation of phospho-Parkin in the absence of pUb,pParkin,can act as an agonist for activated phospho-Parkin even in the absence of pUb
same,effect on Parkin translocation rate in the presence of valspodar,[6]; HeLa cells with and without valspodar (MDR1 inhibitor),No change in Parkin translocation rate
same,effect on rate of Parkin translocation to mitochondria,"[6]; eGFP-WT-Parkin HeLa, 1 h pretreatment, then CCCP",did not significantly change the rate of translocation of Parkin; also recorded: not able to promote Parkin translocation to depolarized mitochondria in HeLa cells
same,MDR1-MDCK avg (average of Papp AB/BA),[7],19.8 ×10⁻⁶ cm/s
